From ChEMBL document CHEMBL1144889 (J Med Chem, 2003)
pEC50, pKi: −log10 of the molar value. Activity calls are given as the source filed them. No cut-off for these calls is given here.

Columns and labels:
Glucocorticoid receptor [1] = target: T1, Glucocorticoid receptor (Homo sapiens, UniProt P04150); test: Transcriptional activation in CV-1 cells expressing human glucocorticoid receptor; - = low efficacy or a functional efficacy <5%; assay type: cell-based
T1 sequence (P04150 whole entry): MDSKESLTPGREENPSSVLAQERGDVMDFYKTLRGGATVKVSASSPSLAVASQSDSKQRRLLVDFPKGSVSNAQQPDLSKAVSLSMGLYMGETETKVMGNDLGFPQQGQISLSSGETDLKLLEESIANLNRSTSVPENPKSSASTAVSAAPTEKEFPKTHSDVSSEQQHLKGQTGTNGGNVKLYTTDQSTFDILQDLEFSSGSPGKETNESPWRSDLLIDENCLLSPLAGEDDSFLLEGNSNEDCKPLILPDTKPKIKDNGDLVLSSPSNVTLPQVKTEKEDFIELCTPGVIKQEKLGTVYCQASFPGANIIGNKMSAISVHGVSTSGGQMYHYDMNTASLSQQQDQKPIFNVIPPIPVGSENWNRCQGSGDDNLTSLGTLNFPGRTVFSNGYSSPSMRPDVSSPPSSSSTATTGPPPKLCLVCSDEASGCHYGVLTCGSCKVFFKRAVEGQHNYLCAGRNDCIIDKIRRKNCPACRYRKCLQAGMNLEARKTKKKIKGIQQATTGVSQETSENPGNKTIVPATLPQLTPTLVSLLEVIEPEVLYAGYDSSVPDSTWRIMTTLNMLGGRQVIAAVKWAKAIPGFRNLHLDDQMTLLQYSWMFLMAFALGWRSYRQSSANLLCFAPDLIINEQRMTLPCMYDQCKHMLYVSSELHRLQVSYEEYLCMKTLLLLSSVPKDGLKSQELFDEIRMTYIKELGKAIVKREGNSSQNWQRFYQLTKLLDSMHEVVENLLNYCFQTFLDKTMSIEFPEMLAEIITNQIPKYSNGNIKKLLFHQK
Procedure, shortened: (§1)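 Cotransfection of an hGR receptor plasmid with a luciferase reporter driven by the MMTV promoter (four GREs) in CV-1 cells. Seven-point half-log concentration-response curves. EC50 taken as half-maximal response. Efficacy expressed as % of the dexamethasone maximum. Mean of two experiments in triplicate, single triplicate run, or ≥3 experiments in triplicate.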

[2] = target: T2, Glucocorticoid receptor (Homo sapiens) (UniProt P04150); test: Transcriptional activation in CV-1 cells expressing human glucocorticoid receptor compared to Dexamethasone; assay type: functional, cell-based
T2 sequence (whole entry): T1 sequence (P04150 whole entry)
Procedure, shortened: (§2)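 GRE activation co-transfection in CV-1 cells: hGR receptor plasmid plus a luciferase reporter driven by part of the MMTV promoter (four GRE sites, no known AP-1 or NFκB affinity). Full seven-point, half-log concentration-response curves run in triplicate. EC50 is the concentration at half-maximal response; efficacy is given as % of the dexamethasone maximal response.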

Glucocorticoid receptor [3] = target: T1, Glucocorticoid receptor; test: Binding affinity towards human glucocorticoid receptor (GR) was determined using [3H]dexamethasone as radioligand in […] cells; assay type: cell-based
Glucocorticoid receptor [4] = target: T1, Glucocorticoid receptor; test: Transcriptional repression in HepG2 cells expressing human glucocorticoid receptor; assay type: functional, cell-based
Glucocorticoid receptor [5] = target: T1, Glucocorticoid receptor; test: Transcriptional activation in CV-1 cells expressing human glucocorticoid receptor; - = low efficacy or a functional efficacy <20%; assay type: cell-based; procedure, shortened: as §1
Glucocorticoid receptor [6] = target: T1, Glucocorticoid receptor; test: Transcriptional repression in HepG2 cells expressing human glucocorticoid receptor; - = low efficacy or a functional efficacy <20%; assay type: cell-based
Procedure, shortened: (§3)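 Cotransfection in HepG2 cells with a luciferase reporter under an E-selectin promoter carrying one NFκB and one AP-1 site. Readout is repression of transcription. Seven-point half-log concentration-response curves. EC50 taken at half-maximal response. Efficacy expressed as % of the dexamethasone maximum. Mean of two experiments in triplicate, single run, or ≥3 experiments.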

[7] = target: T2, Glucocorticoid receptor (Homo sapiens); test: Transcriptional activation in CV-1 cells expressing human glucocorticoid receptor compared to Dexamethasone; - = low efficacy or a functional efficacy <20%; assay type: cell-based; procedure, shortened: as §2
[8] = target: T2, Glucocorticoid receptor (Homo sapiens); test: Transcriptional repression in HepG2 cells expressing human glucocorticoid receptor compared to Dexamethasone; - = low efficacy or a functional efficacy <20%; assay type: cell-based
Procedure, shortened: (§4)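 Repression co-transfection in HepG2 cells: luciferase reporter under an E-selectin promoter carrying one NFκB and one AP-1 binding site. Full seven-point, half-log concentration-response curves run in triplicate. EC50 is the concentration at half-maximal response; maximal efficacy is given as % of the dexamethasone maximal response.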

Progesterone receptor = target: T3, Progesterone receptor (Homo sapiens, UniProt P06401); test: Displacement of [3H]progesterone from human Progesterone receptor A; - = low efficacy or functional efficacy <20%
T3 sequence (P06401 whole entry): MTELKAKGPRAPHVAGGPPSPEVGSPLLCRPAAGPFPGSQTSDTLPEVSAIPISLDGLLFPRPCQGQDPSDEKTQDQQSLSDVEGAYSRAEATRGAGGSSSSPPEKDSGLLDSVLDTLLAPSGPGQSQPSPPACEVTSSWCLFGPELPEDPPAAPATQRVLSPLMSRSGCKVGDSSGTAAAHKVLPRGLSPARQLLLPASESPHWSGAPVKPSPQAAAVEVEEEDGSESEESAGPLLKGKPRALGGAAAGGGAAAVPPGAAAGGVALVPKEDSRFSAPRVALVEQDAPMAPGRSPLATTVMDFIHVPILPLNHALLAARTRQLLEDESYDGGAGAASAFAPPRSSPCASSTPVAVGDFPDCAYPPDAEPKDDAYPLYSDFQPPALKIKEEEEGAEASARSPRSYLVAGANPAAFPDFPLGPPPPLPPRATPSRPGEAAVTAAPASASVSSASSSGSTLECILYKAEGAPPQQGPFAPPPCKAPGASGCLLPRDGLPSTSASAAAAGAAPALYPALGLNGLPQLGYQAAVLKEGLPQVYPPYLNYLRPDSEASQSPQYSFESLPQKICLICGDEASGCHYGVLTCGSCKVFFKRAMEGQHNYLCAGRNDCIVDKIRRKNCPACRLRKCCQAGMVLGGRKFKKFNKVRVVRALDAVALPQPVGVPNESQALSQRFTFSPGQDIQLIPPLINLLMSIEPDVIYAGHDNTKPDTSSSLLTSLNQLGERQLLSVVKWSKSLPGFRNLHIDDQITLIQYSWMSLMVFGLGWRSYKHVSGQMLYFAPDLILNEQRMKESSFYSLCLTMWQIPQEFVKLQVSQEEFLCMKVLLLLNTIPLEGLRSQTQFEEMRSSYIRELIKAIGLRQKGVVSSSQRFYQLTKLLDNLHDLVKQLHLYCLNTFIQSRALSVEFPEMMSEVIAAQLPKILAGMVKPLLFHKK
Procedure, shortened: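 Human PR-A expressed from baculovirus in Sf21 cells, cytosol about 40 µg protein. Incubated with about 0.8 nM [3H]progesterone overnight at 4 °C in Tris/EDTA/glycerol/DTT/molybdate buffer, pH 7.6. Nonspecific binding taken with 1 µM unlabeled progesterone. Hydroxyapatite capture, scintillation counting. IC50 from Hill analysis, Ki from Cheng-Prusoff.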

Glucocorticoid receptor [9] = target: T1, Glucocorticoid receptor; test: Transcriptional repression in HepG2 cells expressing human glucocorticoid receptor; - = low efficacy or a functional efficacy <5%; assay type: cell-based; procedure, shortened: as §3
[10] = target: T2, Glucocorticoid receptor (Homo sapiens); test: Transcriptional activation in CV-1 cells expressing human glucocorticoid receptor compared to Dexamethasone; - = low efficacy or a functional efficacy <5%; assay type: cell-based; procedure, shortened: as §2
[11] = target: T2, Glucocorticoid receptor (Homo sapiens); test: Transcriptional repression in HepG2 cells expressing human glucocorticoid receptor compared to Dexamethasone; - = low efficacy or a functional efficacy <5%; assay type: cell-based; procedure, shortened: as §4

Row | Compound | EC50 (Glucocorticoid receptor [1]) | Efficacy [2] [%] | pKi (Glucocorticoid receptor [3]) | EC50 (Glucocorticoid receptor [5]) | EC50 (Glucocorticoid receptor [6]) | further results
1 | C=CCC1Oc2ccc(OCC)c(OC)c2-c2ccc3c(c21)C(C)=CC(C)(C)N3 (configuration not stated) | – | – | – | – | Not Active | Ki (Progesterone receptor): Not Active
2 | C=CCC1Oc2cccc(C(=O)OC)c2-c2ccc3c(c21)C(C)=CC(C)(C)N3 (configuration not stated) | Not Active | – | 6.40 | – | – | EC50 (Glucocorticoid receptor [9]): Not Active; Efficacy [10]: inactive; Efficacy [11]: inactive
3 | C=CCC1Oc2cccc(OCC3CC3)c2-c2ccc3c(c21)C(C)=CC(C)(C)N3 (configuration not stated) | – | – | 5.68 | Not Active | Not Active | Efficacy [7]: inactive; Efficacy [8]: inactive
4 | C=CCC1Oc2cccc(COC)c2-c2ccc3c(c21)C(C)=CC(C)(C)N3 (configuration not stated) | Not Active | 5 | – | – | – | pEC50 (Glucocorticoid receptor [4]): 6.52

More lines, in order of rising pKi (Glucocorticoid receptor [3]), values ahead:

Row | EC50 (Glucocorticoid receptor [1]) | Efficacy [2] [%] | pKi (Glucocorticoid receptor [3]) | EC50 (Glucocorticoid receptor [5]) | EC50 (Glucocorticoid receptor [6]) | Compound | further results
5 | – | – | 5.22 | Not Active | Not Active | C=CCC1Oc2cccc(OCc3ccccc3)c2-c2ccc3c(c21)C(C)=CC(C)(C)N3 (configuration not stated) | Efficacy [7]: inactive; Efficacy [8]: inactive
6 | Not Active | 7 | 6.85 | – | – | C=CCC1Oc2cccc(CN)c2-c2ccc3c(c21)C(C)=CC(C)(C)N3 (configuration not stated) | pEC50 (Glucocorticoid receptor [4]): 6.33
7 | – | 0 | 7.06 | Not Active | Not Active | C=CCOc1cccc2c1-c1ccc3c(c1C(CC=C)O2)C(C)=CC(C)(C)N3 (configuration not stated) | –
8 | – | 0 | 7.19 | Not Active | Not Active | C=CCC1Oc2cccc(OCC)c2-c2ccc3c(c21)C(C)=CC(C)(C)N3 (configuration not stated) | –
